mABHD4 FP = ABHD4 (mouse) inhibition, primary FP screen; Q8VD66; purified mABHD4, FP-Rh probe fluorescence polarization; inhibition, % at 8.92 µM; 370,000 tested, 0.54% active;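 active means inhibition exceeding the mean over every tested compound plus 3 SD, cut at about 30% in these data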;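 further: 0% = plate median of compound wells and 100% = S159A mutant with DMSO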
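assay system = mABHD4 protein | compound dosing = single nominal dose of 8.92 µM, 0.89% DMSO final | read-out basis = percent inhibition of probe binding, normalized to plate controls | schedule = Enzyme–compound pre-incubation 45 min, then probe 60 min, both 25 °C | detection = fluorescence polarization, excitation 525 nm, emission 598 nm, BODIPY TMR filters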
PRMT1 FP inh = PRMT1 (human) inhibition, primary screen; 370,000 tested, 1.3% active; Q99873; recombinant PRMT1, activity-based probe fluorescence polarization; inhibition, % at 2.79 µM;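 active means inhibition above about 21% made by adding two undisclosed values, limit read from the data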
Target sequence (Q99873 whole entry, looked up): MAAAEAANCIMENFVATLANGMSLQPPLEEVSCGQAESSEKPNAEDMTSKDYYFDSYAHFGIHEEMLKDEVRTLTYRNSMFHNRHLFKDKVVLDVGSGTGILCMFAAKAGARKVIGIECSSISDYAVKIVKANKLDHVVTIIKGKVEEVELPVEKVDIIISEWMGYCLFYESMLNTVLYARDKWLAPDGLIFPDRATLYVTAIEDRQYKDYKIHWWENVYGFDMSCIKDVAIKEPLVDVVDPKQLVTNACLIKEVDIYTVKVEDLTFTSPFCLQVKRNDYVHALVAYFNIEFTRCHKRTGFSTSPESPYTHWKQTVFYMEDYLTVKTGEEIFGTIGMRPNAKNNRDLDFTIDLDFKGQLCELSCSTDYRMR
TCR-CD3 inh = inhibitors of human TCR-CD3 interaction | TAMRA-labeled TCR probe fluorescence, biochemical | inhibition, % at 9.4 µM | 360,000 tested, 0.37% active; in the data active means inhibition above about 19%;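 further: recombinant mutant TCR 2C K166C tagged with TAMRA read by polarization; 0% = receptor in buffer alone and 100% = receptor with positive control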
rCAG RNA binder = r(CAG) repeat RNA binding; 370,000 tested, 1.3% active; inhibition, % at 3 µM; TO-PRO-1 dye displacement fluorescence; AID 651821;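 active means inhibition above the plate cutoff, the mean of all test compounds on that plate plus 3 SD, cut at about 35% in these data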;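 further: 0% = DMSO alone and 100% = 100 µM mitoxantrone as full dye displacement; higher means more dye released from RNA so lower well fluorescence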
HTRA1 inh = HTRA1 (human) protease inhibition; Q92743; 340,000 tested, 0.5% active; inhibition, % at 5.96 µM; recombinant HTRA1, FP-rhodamine activity-based probe, fluorescence polarization; in the data active means inhibition above about 36%;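 further: 0% = enzyme with DMSO and 100% = wells lacking enzyme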
SIAE primary = inhibitors of human sialic acid acetylesterase SIAE. Q9HAT2. SIAE FP-Rh probe binding, fluorescence polarization. inhibition, % at 9.66 µM. 370,000 tested, 0.69% active;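 active means inhibition above a cutoff: mean of compounds within the control limits plus 3 SD of those, cut at about 17% in these data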;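 further: 0% = plate median of compound wells and 100% = probe without SIAE protein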
PRMT1 confirm = PRMT1 (human) inhibition, FP confirmation. inhibition, % at 2.79 µM. recombinant His-PRMT1, activity-based probe fluorescence polarization. 3,300 tested, 42% active. shares compounds with PRMT1 FP inh. AID 687036;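 active means mean inhibition across replicates above the hit cutoff derived for the earlier primary screen, cut at about 22% in these data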
The depositor's hits bear a star; / = not tested or not shown. Sampled rows, rich in hits. Any-hit rate of the full collection: about 3.5%.

SMILES	mABHD4 FP	PRMT1 FP inh	TCR-CD3 inh	rCAG RNA binder	HTRA1 inh	SIAE primary	PRMT1 confirm
Clc1ccc(-n2c(SCc3cccc4ccccc34)nnc2-c2cccnc2)cc1	-6	-3	/	3	/	10	/
O=C(CSc1nc2ccccc2[nH]1)NN=Cc1c(F)cccc1Cl	-5	-2	/	2	/	3	/
Cc1ccc(CN(C)C(=O)c2ccc3c(c2)NC(=O)CS3)o1	5	40*	1	7	3	10	5
COc1ccccc1-c1ccc(/C=C2\C=CC(=O)O2)o1	12	44*	-1	20	/	0	3
COc1ccc(/C(C)=N\NC(=O)c2ccco2)cc1	3	3	/	0	/	-2	/
COc1ccc(C(=O)O[C@@H]2CCC[C@@]3(C(=O)N(Cc4ccccc4)c4ccccc43)[C@H]2NC(=O)CCc2ccccc2)cc1OC	-13	-4	/	11	/	-11	/
Cc1ccc(-c2nc(C3CCCN(S(=O)(=O)c4ccc(Cl)s4)C3)no2)cc1 (stereo unspecified)	-6	-5	/	5	/	9	/
Cc1ccc(Nc2cc(C)nc(-c3ccccc3O)n2)cc1	-8	1	4	21	4	9	/
CC(C)C(=O)OCCCN1CCC2(CCC(c3ccccc3)CC2)C1=O (stereo unspecified)	1	-1	/	-3	/	1	/
N#CCC[C@@H]1CC[C@]2(CCCN(Cc3ccc(Br)cc3)C2)O1	-8	9	/	2	/	-4	/
O=C(O)c1ccc(-n2c(-c3cc(-c4ccco4)[nH]n3)n[nH]c2=S)cc1	25	49*	17	16	5	-4	13
CCOC(=O)[C@]12CCCCC/C=C\1N(CCc1ccc(Cl)cc1)C(=O)[C@H]2CC(=O)NCC12CC3CC(CC(C3)C1)C2	-5	-1	/	8	/	-2	/
COc1ccc(S(=O)(=O)c2c(N)n(Cc3ccco3)c3nc4ccccc4nc23)cc1	-13	28*	-7	29	6	-8	18
Cc1ccccc1NC(=O)Cn1nnc(-c2ccncc2)n1	3	2	/	2	/	1	/
Cc1ccc(-c2nc3cnccn3c2Nc2ccccc2)o1	12	67*	6	9	4	6	9
Cn1cnc([N+](=O)[O-])c1S(=O)(=O)Oc1ccc(Cl)cc1	-3	31*	-6	0	4	0	23*
CCn1c(C)c(C(C)=O)c(N2CCN(c3ccccc3)CC2)nc1=S	19	37*	3	-14	14	-1	2
CCOc1ccc(N2C(=O)CC(NCCc3ccc(S(N)(=O)=O)cc3)C2=O)cc1 (stereo unspecified)	4	53*	5	5	6	7	3
COc1ccc(C(C)=O)cc1CSCC(=O)O	-1	0	2	3	2	6	/
C[C@H](O)[C@@H]1CN2CCc3ccc(N4CCOCC4)cc3[C@@H]2C[C@@H]1N(C)C(=O)c1ccccc1F	0	2	/	3	/	1	/
Cc1oc(-c2ccc3c(c2)OCCO3)cc1C(=O)O	-7	42*	-8	11	3	-2	6
COc1ccc(-n2c(SCC(=O)Nc3ccc(NC(C)=O)cc3)nc3ccccc3c2=O)cc1	-2	3	1	3	-5	-15	/
C=CCn1c(-c2ccc(OC)cc2)csc1=Nc1c(C)n(C)n(-c2ccccc2)c1=O	-10	-3	-4	-11	6	-1	/
COc1ccc(Br)cc1/C=N/Nc1cccc(C(=O)O)c1	20	2	5	22	-2	0	/
Cc1cc(-c2ccco2)n(CC(=O)NCCCc2ccccc2)n1	-8	47*	-1	5	-9	-2	1
SMILES	mABHD4 FP	PRMT1 FP inh	TCR-CD3 inh	rCAG RNA binder	HTRA1 inh	SIAE primary	PRMT1 confirm
COc1ccc(Cl)cc1NC(=S)N(CCCN1CCOCC1)Cc1cn(C)c2ccccc12	-1	34*	-4	1	-11	2	37*
Cc1ccccc1CN1CCCCC(NC(=O)c2cc(-c3ccccc3)no2)C1=O (stereo unspecified)	-5	4	/	5	/	-7	/
Cc1[nH]c(=S)c(C#N)c(C)c1C(=O)Nc1ccccc1	10	33*	1	8	2	1	13
Cc1cc(Cl)ccc1NC(=O)COC(=O)c1cc([N+](=O)[O-])ccc1N1CCOCC1	-6	-5	11	2	-7	5	/
NC(=O)C1(N2CCCCC2)CCN(C(=S)Nc2ccccc2)CC1	5	-3	-8	1	-1	4	/
Cc1ccc(S(=O)(=O)N2c3ccccc3C[C@H]2CC=C(c2ccccc2)c2ccccc2)cc1	-8	-3	/	/	/	-8	/
COc1ccc([N+](=O)[O-])cc1NC(=O)C(C)c1ccccc1 (stereo unspecified)	-1	-4	0	2	-8	1	/
O=C(CNC(=O)c1ccccc1Br)N/N=C/c1ccccc1O	-4	3	4	0	-1	1	/
COc1cc(N2C(=O)C=CC2=O)ccc1N1C(=O)C=CC1=O	5	91*	5	8	0	-2	87*
O=c1ccsn1Cc1ccccc1	8	37*	-6	1	0	-5	44*
Cc1ccc(-c2nc(N)sc2CC(=O)OCC(=O)N2C(C)CCCC2C)cc1 (stereo unspecified)	-3	49*	-2	3	-7	-3	1
COc1ccccc1-n1c(SC)nc(O)cc1=O	11	25*	-1	7	8	-6	5
CCCCC(=O)N/N=C/c1ccc(-c2ccc([N+](=O)[O-])cc2)o1	0	-2	1	2	0	2	/
CC(=O)Nc1ccc(SC[C@H](C)CN2CC[C@H](O)CCC2=O)cc1	3	26*	2	-1	-6	1	38*
O=C(O)CN1C(=O)C=CC1=O	2	64*	6	2	3	1	75*
COc1ccc([N+](=O)[O-])cc1NC(=O)CSc1nc(C)cc(C)n1	-10	54*	-5	12	-5	8	45*
C=CCOc1ccc(C(=O)/C=C2/C(=O)Nc3ccccc32)cc1	8	-5	2	7	-10	-1	/
FC(F)(F)c1ccccc1NC(=S)OCCN1CCCC12CCC(c1ccccc1)CC2 (stereo unspecified)	10	42*	/	/	/	2	25*
Cc1ccc(NC(=S)N2CCSC2c2cccs2)cc1 (stereo unspecified)	-1	60*	0	1	2	-2	10

High-throughput results: PubChem BioAssay, The Scripps Research Institute Molecular Screening Center
